Columns and labels:
[1] = system: Escherichia coli; assay: Minimum concentration required to inhibit Escherichia coli ATCC 25922; type: functional
How it was run: (§1)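 Broth doubling-dilution MIC in Mueller Hinton broth against ATCC quality-control strains, incubated 24 h at 37 °C in ambient air. Poorly water-soluble compounds were dissolved in minimal DMSO. Values are in µg/mL.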

[2] = system: Enterococcus faecalis; assay: Minimum concentration required to inhibit Enterococcus faecalis ATCC 29212; type: functional; how it was run: as §1
[3] = system: Pseudomonas aeruginosa; assay: Minimum concentration required to inhibit Pseudomonas aeruginosa ATCC 27853; type: functional; how it was run: as §1
[4] = system: Staphylococcus aureus; assay: Minimum concentration required to inhibit Staphylococcus aureus ATCC 25923; type: functional; how it was run: as §1
[5] = Half life (t1/2) was determined; type: ADME
How it was run: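 Hydrolytic stability: compound from a 0.1 mg/mL ethanol stock was spiked into 10 mM phosphate buffer, pH 6, and held at 60 °C (±0.2 °C). Periodic HPLC or LC-MS/MS analysis was run, and k_obs came from linear regression of peak integration (n = 3). Selected compounds were also tested in diluted (1:4) agar at 37 °C.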

[6] = system: Staphylococcus aureus; assay: Tested for antibacterial activity against Staphylococcus aureus; type: functional
[7] = system: Human alphaherpesvirus 1; assay: Tested for antiviral activity against HSV-1 at a concentration of 100 ug/mL after 2 hr of treatment at 37 degrees C; type: functional, herpes simplex virus
How it was run: (§2)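 HSV-1 strain MacIntyre stock (10^6.5–10^7.5 TCID50/100 µL) was mixed 1:1 with twofold compound dilutions made in RPMI-1640 with 2% FBS from a 1 mg/mL HBSS stock; concentrations are final. Mixtures were held 2 h at 37 °C, then diluted 10-fold to stop. Residual titer was measured on Vero monolayers by 10-fold dilutions in quadruplicate wells, scoring CPE daily for 5 days at 37 °C and 5% CO2. Titers were calculated by Reed–Muench as log10 TCID50/0.1 mL, mean of three, against a virus-plus-medium control.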

[8] = system: Human alphaherpesvirus 1; assay: Tested for antiviral activity against HSV-1 at a concentration of 12.5 ug/mL after 2 hr of treatment at 37 degrees C; type: functional, herpes simplex virus; how it was run: as §2
[9] = system: Human alphaherpesvirus 1; assay: Tested for antiviral activity against HSV-1 at a concentration of 25 ug/mL after 2 hr of treatment at 37 degrees C; type: functional, herpes simplex virus; how it was run: as §2
[10] = system: Human alphaherpesvirus 1; assay: Tested for antiviral activity against HSV-1 at a concentration of 50 ug/mL after 2 hr of treatment at 37 degrees C; type: functional, herpes simplex virus; how it was run: as §2

| Compound | MIC [1] [µg/mL] | MLC [1] [µg/mL] | MIC [2] [µg/mL] | MLC [2] [µg/mL] | MIC [3] [µg/mL] | MLC [3] [µg/mL] | MIC [4] [µg/mL] | MLC [4] [µg/mL] | Log t1/2 [5] | Log 1/MIC [6] | Log TCID50 [7] | Log TCID50 [8] | Log TCID50 [9] | Log TCID50 [10] |
| --- | --- | --- | --- | --- | --- | --- | --- | --- | --- | --- | --- | --- | --- | --- |
| O=C(O)CC[n+]1ccccc1 | > 1000 | >1000 | > 1000 | >1000 | > 1000 | >1000 | > 1000 | >1000 |  |  |  |  |  |  |
| CCCCCCCC(=O)OCC[n+]1ccccc1.[Br-] | 1000 | 1000 | > 2000 | >2000 | > 2000 | >2000 | 500 | 500 | 0.62 | -2.69 |  |  |  |  |
| CCCCCCCCCCCC(=O)OCC[N+](CCCC)(CCCC)CCCC.CCCCCCCCCCCCCCCC(=O)OCC[N+](CCCC)(CCCC)CCCC.[Br-].[Br-] | 250 | 500 | 16 | 16 |  | >2000 | 4 | 32 |  |  |  |  |  |  |
| CCCCCCCCCCCCCCCC(=O)OCC[N+](CC)(CC)CC.[Br-] | 64 | 64 | 8 | 16 | 250 | 250 | 2 | 4 |  |  | 0.8 | 7 | 6.33 | 5.73 |
| O=C(O)C[n+]1ccccc1 | 12800 | 12800 | 12800 | 12800 | 12800 | 12800 | 6400 | 12800 |  |  |  |  |  |  |
| OCCC[n+]1ccccc1 | > 2000 | >2000 | > 2000 | >2000 | > 2000 | >2000 | > 2000 | >2000 |  |  |  |  |  |  |
| CCCCCCCCCCCCCCCCCCNC(=O)C[n+]1ccccc1.CCCCCCCCCCCCNC(=O)C[n+]1ccccc1.[Cl-].[Cl-] | 125 | 125 | 8 | 16 | 500 | 500 | 8 | 32 |  |  |  |  |  |  |
| CC[N+](CC)(CC)CCO.[Br-] | > 1000 | >1000 | > 1000 | >1000 | > 1000 | >1000 | > 1000 | >1000 |  |  |  |  |  |  |
| CCCCCCCCCCCC(=O)OCC[N+](CC)(CC)CC.[Br-] | 16 | 125 | 32 | 32 | 250 | 250 | 16 | 16 | 0.52 | -1.2 |  |  |  |  |
| CCCCCCCCCCCCCCCC(=O)OCC[N+](CCCC)(CCCC)CCCC | 125 | 250 | 4 | 8 | 250 | 1000 | 2 | 2 | 0.12 | -0.3 |  |  |  |  |
| CCCCCCOC(=O)C[n+]1ccccc1 | > 12800 | >12800 | > 12800 | >12800 | > 12800 | >12800 | > 12800 | >12800 | 0.15 | -4.1 |  |  |  |  |
| CCCCCCCCCCCCCCCCCCNC(=O)C[n+]1ccccc1 | 1000 | >2000 | < 0.25 | 8 | 1000 | >2000 | < 0.25 | 4 | 0.81 | 0.6 |  |  |  |  |
| CCOC(=O)C[n+]1ccccc1 | > 12800 | >12800 | > 12800 | >12800 | > 12800 | >12800 | > 12800 | >12800 |  |  |  |  |  |  |
